NPY Y2 blocker: antagonists of human neuropeptide Y receptor Y2 | 140,000 tested, 0.99% active | AID 793 | inhibition, % at 2.7 µM | NPY-Y2 expressing cells, antagonist mode | P49146;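 also: 0% = vehicle with agonist challenge and 100% = reference antagonist with challenge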
Target sequence (P49146 whole entry, looked up): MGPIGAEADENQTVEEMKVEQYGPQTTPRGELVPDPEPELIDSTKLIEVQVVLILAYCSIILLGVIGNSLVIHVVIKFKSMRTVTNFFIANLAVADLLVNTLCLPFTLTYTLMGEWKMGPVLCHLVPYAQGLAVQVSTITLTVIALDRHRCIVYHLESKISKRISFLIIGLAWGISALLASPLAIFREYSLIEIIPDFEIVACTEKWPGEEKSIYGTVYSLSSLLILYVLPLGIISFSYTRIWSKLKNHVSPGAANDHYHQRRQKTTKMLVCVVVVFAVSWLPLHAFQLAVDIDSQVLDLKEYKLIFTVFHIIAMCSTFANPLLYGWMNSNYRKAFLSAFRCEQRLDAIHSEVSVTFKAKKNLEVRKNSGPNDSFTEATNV
NPY-Y1 PAM-ag: potentiators or agonists of human neuropeptide Y receptor Y1; P25929; NPY-Y1 expressing cells, potentiator/agonist activation; activation, % at 3.6 µM; 220,000 tested, 0.37% active; AID 1304; in the data active = activation above about 33%, passing the limit was not always enough;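 also: cells stimulated with NPY at EC10 then isoproterenol at EC100; 0% = low agonist plus stimulus and 100% = saturating agonist plus stimulus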
NPY-Y1 antag: NPY-Y1 (human) receptor antagonism. 200,000 tested, 1% active. inhibition, % at 3.6 µM. AID 1040. P25929. HEK293-CNG Y1 cells, membrane potential fluorescence; NPY at EC95, then isoproterenol;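 active = inhibition above the campaign mean inhibition of all tested compounds plus 3 SD, cut at about 20% in these data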;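 also: 0% = DMSO wells given NPY plus isoproterenol and 100% = isoproterenol alone without NPY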
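Test system – HEK293 Y1/CNG channel cell line · Also added – NPY agonist 25 nM, then isoproterenol 1 µM plus Ro 20-1724 25 µM · Compound dosing – one concentration, 3.6 µM, in 0.4% DMSO · Schedule – compound incubation 1 h at room temperature, readout 45 min post-stimulation · Technique – fluorescence, membrane potential probe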
PGE2 EP2 inh: inhibitors of human EP2 prostaglandin E2 receptor | inhibition, % at 25 µM | C6 glioma cells expressing human EP2, cAMP TR-FRET; cells stimulated with saturating PGE2 | AID 1422 | 260,000 tested, 0.52% active;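 active = percent inhibition above 40 after rounding to a whole number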;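 also: rat C6 glioma host cells with rolipram phosphodiesterase inhibitor present; the protocol text gives 20 µM as final concentration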
Target sequence (P43116 whole entry, looked up): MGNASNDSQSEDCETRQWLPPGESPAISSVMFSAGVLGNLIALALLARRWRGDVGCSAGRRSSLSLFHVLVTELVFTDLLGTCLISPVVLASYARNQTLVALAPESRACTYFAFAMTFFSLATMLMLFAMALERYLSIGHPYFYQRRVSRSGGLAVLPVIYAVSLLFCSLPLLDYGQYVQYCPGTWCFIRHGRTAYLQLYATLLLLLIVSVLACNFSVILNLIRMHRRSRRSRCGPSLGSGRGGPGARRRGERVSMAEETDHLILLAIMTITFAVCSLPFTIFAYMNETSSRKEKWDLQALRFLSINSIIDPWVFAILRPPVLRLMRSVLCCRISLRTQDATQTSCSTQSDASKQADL
NPY2 pot ag: potentiates or activates human NPY-Y2 receptor; activation, % at 3.6 µM; 220,000 tested, 0.45% active; AID 1359; cells expressing NPY-Y2, potentiator/agonist read-out; P49146; in the data active = activation above about 27%;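 also: cells stimulated with NPY near EC25 plus isoproterenol at EC100; 0% = vehicle plus submaximal agonist and 100% = vehicle plus saturating agonist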
EP2 mod: modulates human prostaglandin E2 receptor EP2 signaling. EP2-expressing cells, cAMP HTRF FRET, PGE2 co-stimulation. 260,000 tested, 0.83% active. induction, % at 25 µM;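 active = compounds whose cAMP rise, as percent of the full-agonist control response, exceeds 60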;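 also: rat C6 glioma line stably carrying human EP2 under a CMV promoter; the protocol text gives 20 µM as final concentration; 100% = response of wells given 1 µM PGE2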
NPY-Y1 ant conf: human NPY-Y1 antagonism, confirmation. shares compounds with NPY-Y1 antag. HEK293-CNG NPY-Y1, membrane potential fluorescence, cAMP; NPY challenge against isoproterenol-raised cAMP. inhibition, % at 3.6 µM. 1,200 tested, 21% active. AID 1254; in the data active = inhibition above about 20%;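 also: 0% = vehicle with agonist plus stimulus and 100% = stimulus alone without agonist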
NPY-Y2 antag ct: human NPY-Y2 antagonism in NPY-Y1 counter-screen; inhibition, % at 3.6 µM; 1,200 tested, 28% active; HEK293 NPY-Y2 CNG membrane potential fluorescence; cells given NPY, then isoproterenol; shares compounds with NPY-Y1 antag; AID 1255;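 also: 0% = DMSO with agonist challenge and 100% = reference antagonist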
* hit, by the source's call; / = no result shown; + = active, no number. Rows were chosen to be rich in hits. Some 2.8% of all compounds tested hit in one or more screens of this group. Rule as the data show it, unless noted: active = inhibition above about 17%; inactive = the rest.

SMILES | NPY Y2 blocker | NPY-Y1 PAM-ag | NPY-Y1 antag | PGE2 EP2 inh | NPY2 pot ag | EP2 mod | NPY-Y1 ant conf | NPY-Y2 antag ct
Cc1ccc(-n2cccn2)c(CN2CCC(CO)(CCc3ccccc3)CC2)c1 | / | -29 | 45* | 1 | -15 | -29 | 20 | 19*
CCN1/C(=C/C(C)=C/c2sc3ccccc3[n+]2CC)Sc2ccccc21 | / | -12 | 106* | + | 4 | -255 | 79* | 53*
COc1ccc(CCN(Cc2ccccn2)C(=S)Nc2ccccc2F)cc1OC | / | -7 | 10 | 5 | -11 | 3 | / | /
O=C(O)C1CCCCC1C(=O)Nc1ccccc1Cl (stereo not drawn) | 1 | 2 | 3 | 5 | -18 | 8 | / | /
CC(/C=N/NC(=O)c1n[nH]c2c1CCC2)=C\c1ccccc1 | 5 | -16 | 22* | 7 | -28 | -15 | 7 | 17*
CCCCCCCn1c2c(c(=N)c3ccccc31)CCC2 | / | -90 | 66* | 11 | -37 | -37 | 60* | 62*
CN(CCC#N)C(=S)NC(=O)c1ccc(S(=O)(=O)N2CCOCC2)cc1 | / | 10 | 46* | 5 | 4 | -1 | 0 | 0
C#CCCN1CCN(Cc2cn(CC(=O)NC3CC3)c3ccccc23)CC1 | / | / | / | 4 | / | 15 | / | /
CCc1ccc2[nH]c(=O)c(C(c3nnnn3C(C)(C)C)N3CCN(C(=O)c4ccco4)CC3)cc2c1 (stereo not drawn) | / | / | / | 9 | / | -51 | / | /
CCN(CC)CCNC(=S)NC(=O)c1cn(-c2ccccc2)nc1-c1ccc(OC)cc1 | / | -43 | 26* | 12 | -43 | -9 | 17 | 32*
Cc1c(NC(=O)/C(C#N)=C/c2ccc(-c3cccc(Cl)c3)o2)c(=O)n(-c2ccccc2)n1C | 15 | 13 | 26* | 7 | 2 | -64 | 11 | 6
CCOC(=O)c1c(NC(=O)CN2CCN(C)CC2)sc(C(=O)Nc2ccccc2)c1C | / | -43 | 27* | 9 | -23 | -33 | 14 | 13
CCCCOC(=O)C[N+](C)(C)CCOC1CC2CCC1(C)C2(C)C (stereo not drawn) | 5 | -28 | 28* | 4 | -9 | 5 | 8 | 9
COc1cc(OC)cc(C(=O)N/N=C/c2ccc(OC)c(COc3ccc(F)cc3)c2)c1 | 12 | -53 | 61* | / | -80 | -12 | 16 | 31*
Cc1ccccc1-c1nnn(CC(=O)Nc2ccc3c(c2)OCO3)n1 | / | -33 | 19 | 5 | -25 | -56 | / | /
COc1ccc(-n2c(-c3cc(-c4ccccc4)sc3N)n[nH]c2=S)cc1 | / | 23 | / | 7 | 24 | 42 | / | /
CNC(=S)N(CCCN1CCOCC1)Cc1cc2ccc(OC)cc2[nH]c1=O | / | / | / | 8 | / | -32 | / | /
O=C(Nc1cccc2c1CCCC2)c1ccc(Cl)c([N+](=O)[O-])c1 | 4 | 13 | 4 | 14 | 13 | -88 | / | /
CCOC(=O)C(CO)(NC(C)=O)C(=O)OCC | 11 | 0 | 25* | 8 | -13 | 12 | 9 | 7
Cc1ccccc1OCc1n(CC(=O)OC2CC(C)CCC2C(C)C)c2ccccc2[n+]1C (stereo not drawn) | / | -35 | 29* | 3 | -17 | -23 | 36* | 42*
COc1ccc(Br)cc1/C=C1\C(=O)NC(=O)N(c2ccccc2)C1=O | / | / | / | 10 | / | -76 | / | /
Cc1ccc(-n2cccn2)c(CN2CCCC(C(=O)c3ccc4c(c3)OCO4)C2)c1 (stereo not drawn) | / | -28 | 28* | 0 | -25 | 14 | 24* | 28*
C(=N\NC(=Nc1ccccc1)c1ccccn1)/c1ccccn1 | 1 | 10 | 9 | 10 | 2 | 7 | / | /
C/C(=N\Nc1nc2ccccc2s1)c1ccc(Br)s1 | / | 26 | 31* | 1 | 11 | -15 | 8 | 20*
CCn1c2cc(C)sc2c2cnn(CC(=O)N3c4ccccc4CC3C)c(=O)c21 (stereo not drawn) | / | / | / | / | / | -45 | / | /
SMILES | NPY Y2 blocker | NPY-Y1 PAM-ag | NPY-Y1 antag | PGE2 EP2 inh | NPY2 pot ag | EP2 mod | NPY-Y1 ant conf | NPY-Y2 antag ct
Cc1ccc2cc(CN(Cc3ccc(F)cc3)S(=O)(=O)c3ccc4c(c3)OCCO4)c(=O)[nH]c2c1 | / | / | / | 14 | / | -30 | / | /
COc1ccc(-c2nc(NC(=O)c3ncoc3-c3cccs3)sc2C)cc1 | / | / | / | / | / | -32 | / | /
Cc1cccc(OCCn2nc(C(=O)O)c3ccccc3c2=O)c1 | 9 | -13 | 6 | 9 | -19 | 5 | / | /
CC(C)c1nnc(NC(=O)CCC(=O)Nc2ccccc2)s1 | / | 9 | / | 6 | -15 | 14 | / | /
CC(C)(C)c1ccccc1OCCCCN1CCCC1 | 6 | -12 | 12 | 14 | 1 | 4 | / | /
O=C(Nc1nnc(C2=COCCO2)o1)c1ccc(Cc2ccccc2)cc1 | / | -43 | 22* | 7 | -47 | 1 | 11 | 5
CCCOC(=O)C(C)n1c(-c2ccccc2)nc2ccccc2c1=O (stereo not drawn) | 14 | -58 | 33* | 20 | -66 | 61* | 13 | 11
Cc1ccc(NC(=O)c2noc3c2CCCCC3)cc1 | -2 | -5 | -4 | 3 | 12 | -3 | / | /
COc1ccc(NC(=O)N(Cc2cccnc2)Cc2cc3cc4c(cc3[nH]c2=O)OCCO4)cc1 | / | / | / | 12 | / | -6 | / | /
CCCS(=O)(=O)N1CCCC(c2nc3c(nnn3Cc3c(Cl)cccc3Cl)c(=O)[nH]2)C1 (stereo not drawn) | / | / | / | 10 | / | 1 | / | /
O=C(C1CCCO1)N1CCC(c2ccc(F)cc2)CC1 (stereo not drawn) | / | / | / | 4 | / | 10 | / | /
O=C(O)CCC(=O)N(Cc1cccnc1)Cc1c(F)cccc1Cl | / | / | / | 7 | / | -6 | / | /
CCCCCCC(=O)Nc1nc(C)c(-c2csc(Nc3ccccc3OC)n2)s1 | 12 | 5 | 32* | 18 | 3 | 8 | 10 | 6
O=C(O)c1ccc(N(c2ccccc2)c2ccccc2)cc1 | 14 | -40 | 27* | 12 | -37 | 57 | 21* | 16
Cc1ccc(-c2nc(CCN3C(=O)c4ccccc4C3=O)cs2)cc1 | 4 | -33 | 25* | 3 | -25 | -23 | 3 | 5
CC(C)(C)C(=O)/C(C#N)=C/c1cccs1 | / | 4 | / | 10 | 3 | -29 | / | /
COc1ccc(-n2cc(CNCCCn3ccnc3)c(-c3cccc(F)c3)n2)cc1 | / | -19 | 22* | 14 | -16 | -29 | 11 | 16
COC(=O)c1ccc(Cn2cnc3c(cnn3-c3ccc(C)c(C)c3)c2=O)o1 | 17 | -20 | 27* | 4 | -17 | -6 | 12 | 9
CCOC(=O)Nc1nc(-c2ccccc2)c(C(=O)c2ccccc2)s1 | 16 | -20 | 36* | 18 | -18 | 48 | 5 | 21*
CCN(CC)CCCN(C(=O)Cn1nnc(-c2ccc(OC)c(OC)c2)n1)C(C(=O)NC(C)(C)C)c1ccc(F)cc1 (stereo not drawn) | / | -74 | 32* | 6 | -54 | 4 | 21* | 39*
COc1ccc(CN2CCc3cc(OC)c(OC)cc3C2c2ccccc2)cc1CO (stereo not drawn) | / | / | / | 1 | / | -9 | / | /
O=C(O)Cn1nnc(-c2ccc(Cl)cc2)n1 | / | / | / | 5 | / | -18 | / | /
